In ChEMBL document CHEMBL1144112, “New bromopyrrole alkaloids from the Indopacific sponge Agelas nakamurai” (1999):

Experiments:
Assay type in all cases: functional
Escherichia coli [1] = test: Antibacterial activity against Escherichia coli HB101 at 0.2 umol/disk after 24 hrs by agar plate diffusion assay
Summary of the method: (§1)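 Paper disks 5 mm across loaded with 0.2 µmol of each isolated compound, placed on agar plates seeded with the test bacterium (B. subtilis 168, S. aureus ATCC 25923, E. coli ATCC 25922 or E. coli HB 101). Read-out is the diameter of the inhibition zone in mm.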

Bacillus subtilis = test: Antibacterial activity against Bacillus subtilis subsp. subtilis str. 168 at 0.2 umol/disk after 24 hrs by agar plate diffusion assay; summary of the method: as §1
Escherichia coli [2] = test: Antibacterial activity against Escherichia coli ATCC 25922 at 0.2 umol/disk after 24 hrs by agar plate diffusion assay; summary of the method: as §1
Staphylococcus aureus = test: Antibacterial activity against Staphylococcus aureus ATCC 25923 at 0.2 umol/disk after 24 hrs by agar plate diffusion assay; summary of the method: as §1

Row | Compound | inhibition zone (IZ) (Escherichia coli [1]) | inhibition zone (IZ) (Bacillus subtilis) | inhibition zone (IZ) (Escherichia coli [2]) | inhibition zone (IZ) (Staphylococcus aureus)
1 | Nc1nc([C@@H]2c3[nH]c(N)nc3C[C@H](CNC(=O)c3cc(Br)c[nH]3)[C@H]2CNC(=O)c2cc(Br)c[nH]2)c[nH]1.O=C(O)C(F)(F)F.O=C(O)C(F)(F)F [AGELIFERIN] | 11 mm | 14 mm | 8 mm | 11 mm
2 | Cl.Cl.Nc1ncc([C@H]2[C@H](CNC(=O)c3ccc[nH]3)[C@@H](CNC(=O)c3ccc[nH]3)[C@@H]2c2cnc(N)[nH]2)[nH]1 [DEBROMOSCEPTRIN] |  | 10 mm |  | 
3 | COC(=O)[C@H]1[C@H](CNC(=O)c2cc(Br)c[nH]2)[C@@H](CNC(=O)c2cc(Br)c[nH]2)[C@@H]1c1c[nH]c(N)n1.O=C(O)C(F)(F)F [NAKAMURIC ACID METHYL ESTER] |  | 9 mm |  | 
4 | Nc1nc([C@H]2[C@H](CNC(=O)c3cc(Br)c[nH]3)[C@@H](CNC(=O)c3cc(Br)c[nH]3)[C@@H]2C(=O)O)c[nH]1.O=C(O)C(F)(F)F [NAKAMURIC ACID] |  | 9 mm |  | 
5 | Nc1nc([C@H]2[C@H](CNC(=O)c3cc(Br)c[nH]3)[C@@H](CNC(=O)c3cc(Br)c[nH]3)[C@@H]2c2c[nH]c(N)n2)c[nH]1.O=C(O)C(F)(F)F.O=C(O)C(F)(F)F [SCEPTRIN (TFA SALT)] | 13 mm | 16 mm | 9 mm | 16 mm
